{"data": "Results pooled from the literature", "MCU": "Calcium uniporter protein, mitochondrial (MCU, Homo sapiens, UniProt Q8NE86)", "MTOR": "Serine/threonine-protein kinase mTOR (MTOR, Homo sapiens, UniProt P42345)", "ELANE": "Neutrophil elastase (ELANE, Homo sapiens, UniProt P08246)", "note": "Lines come from different studies, so protocols differ."}
{"Structure (SMILES)": "COc1cc(Nc2ncc(F)c(Nc3ccc4c(n3)NC(=O)C(C)(C)O4)n2)cc(OC)c1OC", "target": "Adenosine receptor A3 (ADORA3, Homo sapiens, UniProt P0DMS8)", "effect on": "cell-free assay", "mode": "inhibitor", "IC50 [nM]": 20}
{"Structure (SMILES)": "Cl.Cl.N.N.N.N.N.N.N.N.[N-3].[Ru+4].[Ru+4]", "target": "MCU", "effect on": "transporter uptake", "mode": "inhibitor", "IC50 [nM]": 8.6}
{"Structure (SMILES)": "Nc1ncc(-c2nc(N3CCOCC3)nc(N3CCOCC3)n2)c(C(F)F)n1", "target": "MTOR", "effect on": "ligand displacement", "technique": "TR-FRET", "IC50 [nM]": 49.9}
{"Structure (SMILES)": "O=S(=O)([O-])[O-].[Cu+2]", "target": "Delta-aminolevulinic acid dehydratase (Homo sapiens, UniProt P13716, C162A/K59N)", "effect on": "enzyme activity", "mode": "inhibitor", "technique": "absorbance", "pH": "pH 8", "IC50 [nM]": 2200}
{"Structure (SMILES)": "CN[C@@H]1C[C@H]2O[C@@](C)([C@@H]1OC)n1c3ccccc3c3c4c(c5c6ccccc6n2c5c31)C(=O)NC4", "target": "Serine/threonine-protein kinase LMTK3 (LMTK3, Homo sapiens, UniProt Q96Q04)", "effect on": "enzyme activity", "mode": "inhibitor", "technique": "TR-FRET", "IC50 [nM]": 0.0045}
{"Structure (SMILES)": "CC(=O)Oc1ccc(-c2coc3c4c(c(CC=C(C)C)c(OC(C)=O)c3c2=O)OC(C)(C)C=C4)cc1OC(C)=O", "target": "MTOR", "effect on": "enzyme activity", "mode": "inhibitor", "technique": "ELISA", "IC50 [nM]": 6200}
{"Structure (SMILES)": "C1CNCN2CNCCNCN(CN1)CNCCNC2.[Co+3]", "target": "MCU", "effect on": "transporter uptake", "mode": "inhibitor", "IC50 [nM]": 131}
{"Structure (SMILES)": "CC(C)C[C@H](NC(=O)[C@H](Cc1ccccc1)NC(=O)c1cnccn1)B(O)O", "target": "ELANE", "effect on": "enzyme activity", "mode": "inhibitor", "IC50 [nM]": "> 33000"}
{"Structure (SMILES)": "CC(C)C[C@H](NC(=O)[C@H](Cc1ccccc1)NC(=O)[C@H](Cc1ccc(O)cc1)NC(=O)CNC(=O)[C@H](CCCCN)NC(=O)[C@H](CO)NC(=O)[C@H](CCC(N)=O)NC(=O)CNC(=O)[C@@H](NC(=O)[C@H](CO)NC(=O)[C@@H]1CCCN1C(=O)[C@H](CO)NC(=O)[C@H](CCC(N)=O)NC(=O)[C@H](Cc1ccc(O)cc1)NC(=O)[C@H](CCC(=O)O)NC(=O)[C@H](C)NC(=O)[C@H](CCCCN)NC(=O)[C@@H](N)Cc1ccccc1)C(C)C)C(=O)N[C@@H](Cc1ccccc1)C(=O)N[C@@H](CCCNC(=N)N)C(=O)N1CCC[C@H]1C(=O)N[C@@H](CCCNC(=N)N)C(=O)N[C@@H](CC(N)=O)C(N)=O", "target": "Neuromedin-U receptor 2 (Mus musculus, UniProt Q8BZ39)", "effect on": "ligand displacement", "technique": "radioligand", "IC50 [nM]": 0.0302}
{"Structure (SMILES)": "N.N.N.N.N.N.N.N.O=C(O)c1ccccc1.O=C(O)c1ccccc1.[N-3].[Ru+4].[Ru+4]", "target": "MCU", "effect on": "transporter uptake", "mode": "inhibitor", "IC50 [nM]": 13.9}
{"Structure (SMILES)": "N#Cc1nn(C(=O)C2CCCC2)c2ncccc12", "target": "ELANE", "effect on": "enzyme activity", "mode": "inhibitor", "technique": "fluorescence", "IC50 [nM]": 160}
{"Structure (SMILES)": "COc1ccc(C(=O)O)cc1S(=O)(=O)Nc1ccc(C(F)(F)F)cc1N1CCCCC1", "target": "Endoplasmic reticulum aminopeptidase 2 (ERAP2, Homo sapiens, UniProt Q6P179, K392N)", "effect on": "enzyme activity", "mode": "inhibitor", "IC50 [nM]": 44000}
